Screening data as filed in PubChem BioAssay.
The list is not random: actives were taken first. Their share in the collection is about 3.6%.
MITF act = activators of MITF-driven TRPM1 promoter activity in SK-MEL-5 cells; SK-MEL-5 TRPM1-promoter luciferase, 24 h; % of positive control, neutral wells = 0; activation, % at 12.5 µM; actives 0.75% (n = 300,000); AID 588334;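 active = mean activation of at least 80% with every replicate also reaching 80%; inconclusive = mean reaches 80% but some replicate falls short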;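 note: 0% = neutral control wells and 100% = parthenolide positive control wells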
HSF1 activator = increases HSF-1 driven luciferase reporter signal; NIH3T3-HGL HSF-1 luciferase reporter, MG132, 8 h; 100% = twice DMSO control signal; activation, % at 9 µM; actives 1.7% (n = 300,000);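 active = mean replicate activation of at least 50% with a set share of replicates each reaching 50%; inconclusive = only one of those two conditions met; inactive = mean below 50% and too few replicates reaching it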;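 note: 0% = median of the neutral control wells and 100% = twice that signal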
SR-BI DiI-HDL act = SR-BI HDL lipid transfer activation. activation, % at 12.5 µM. actives 0.096% (n = 320,000). CHO ldlA[mSR-BI] cells, DiI-HDL uptake fluorescence, 3 h; 100 = double the neutral-control signal;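 active = mean replicate activation of at least 60% and every replicate at or above 60%; inconclusive = mean or all-replicate condition met, but not both; inactive = mean below 60% and not all replicates reaching 60%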;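 note: 0% = median plate neutral-control signal and 100% = twice that signal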
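System: CHO ldlA[mSR-BI] cells / Medium: HEPES-buffered (25 mM, pH 7.4) F12 plus 0.5% BSA / Probe or stimulus: labelled HDL, 10 µg/mL / Doses: single compound concentration, delivered by pin transfer / Schedule: 3 h, 37 °C / Measured by: DiI fluorescence, bottom read / Measure: cell-associated DiI fluorescence as measure of HDL uptake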
SR-BI DiI inh = inhibitors of mouse SR-BI mediated HDL lipid uptake; Q61009; ldlA[mSR-BI] CHO cells, DiI-HDL uptake fluorescence, 3 h; inhibition, % at 12.5 µM; actives 0.96% (n = 320,000); AID 488896;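 active = mean replicate inhibition of at least 70% and a set share of replicates each scoring 70 or more; inconclusive = meets just one of the two criteria; inactive = fails both criteria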;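 note: 0% = median of neutral control wells and 100% = median of positive control wells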
Target sequence (Q61009 whole entry, looked up): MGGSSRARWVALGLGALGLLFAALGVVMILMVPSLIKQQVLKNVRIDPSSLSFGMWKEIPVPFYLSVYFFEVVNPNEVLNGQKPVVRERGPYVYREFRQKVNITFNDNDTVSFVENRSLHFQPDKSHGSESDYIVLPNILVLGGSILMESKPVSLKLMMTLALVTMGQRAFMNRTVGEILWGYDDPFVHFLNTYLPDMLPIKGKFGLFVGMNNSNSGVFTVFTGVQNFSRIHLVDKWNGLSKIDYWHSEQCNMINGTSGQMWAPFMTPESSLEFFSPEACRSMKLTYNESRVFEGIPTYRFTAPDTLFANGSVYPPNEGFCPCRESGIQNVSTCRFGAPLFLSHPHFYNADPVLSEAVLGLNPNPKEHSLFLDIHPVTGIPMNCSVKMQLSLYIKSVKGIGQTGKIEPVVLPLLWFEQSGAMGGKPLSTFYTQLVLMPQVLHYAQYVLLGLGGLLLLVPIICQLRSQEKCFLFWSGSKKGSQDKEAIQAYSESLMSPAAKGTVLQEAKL
Wnt bcat act = activates Wnt/beta-catenin signaling in a reporter cell assay | activator, plate reader | activation, % at 9.35 µM | actives 1.2% (n = 300,000) | AID 743398; in the data active = activation above about 30%, passing the limit was not always enough; inconclusive = no clear call, values can overlap the other calls;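 note: 0% = neutral control wells and 100% = positive control wells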
The depositor's hits bear a star; ? = inconclusive; nt = no result given.

SMILES | MITF act | HSF1 activator | SR-BI DiI-HDL act | SR-BI DiI inh | Wnt bcat act
O=S(=O)(NCCN1CCCC1)c1ccc(Br)cc1 | nt | -6.2 | 62.0* | -62.0 | 0.5
Cc1nn(-c2cccc([N+](=O)[O-])c2)c(N)c1-c1ccccc1 | 92.2* | 31.6 | -56.3 | 56.3 | 14.9
CN(C)c1ccc(/C=N/NC(=O)CSc2ccccn2)cc1 | nt | -5.9 | -8.5 | 8.5 | 47.8*
Cc1ccc(/C=C2\NC(=S)NC2=O)cc1[N+](=O)[O-] | 9.6 | -2.8 | 23.2 | -23.2 | 3.6
CC(OC(=O)C1CC(=O)N(Cc2ccco2)C1)C(=O)Nc1cccc(C#N)c1 (configuration not stated) | -4.9 | nt | 26.0 | -26.0 | -0.2
CC(Sc1ccsc1[N+](=O)[O-])C(=O)NCc1ccccc1 (configuration not stated) | nt | -7.0 | nt | nt | 54.0*
COc1ccc(Cc2c(-c3ccc(C)cc3)nc3cc(C)c(Br)c(C)n23)c(C)c1 | nt | nt | nt | nt | -2.4
CC(C)N(C(=O)[C@H]1C[C@H](CC(=O)NCCc2ccccn2)C(=O)N2CCc3c([nH]c4cc(CCC(=O)N(C)C)ccc34)[C@]12C)C(C)C | -4.4 | nt | -18.0 | 18.0 | -1.4
CCCCCNc1nc(-c2ccccc2)cs1 | nt | 55.3* | nt | nt | nt
CCCCNC(=O)C[C@@H]1C[C@@]2(C(=O)OCC)CCCC=C2N(Cc2ccco2)C1=O | nt | nt | nt | nt | -1.7
N#CCc1nc(-c2cc3ccccc3oc2=O)cs1 | 16.9 | 39.1 | 3.5 | -3.5 | 7.9
Fc1cccc(Cc2c(-c3ccco3)nc3ccc(Br)cn23)c1 | nt | nt | nt | nt | -2.3
CCCc1[nH]nc2c1C(c1cc(OC)cc(OC)c1)C(C#N)=C(N)O2 (configuration not stated) | nt | 13.9 | 41.0 | -41.0 | 3.7
CCN1CCN(CCCNC(=O)c2ccc3c(Cl)c4c(nc3c2)CCCC4)CC1 | -91.0 | 96.7* | -4.7 | 4.7 | -4.2
COc1ccccc1C(=O)COC(=O)c1cc(=O)[nH]c2ccccc12 | 10.7 | -3.8 | -18.5 | 18.5 | 3.3
CC(=O)Nc1ccc(NC(=O)CN(c2ccccc2Cl)S(C)(=O)=O)cc1 | 4.6 | 16.0 | 43.1 | -43.1 | 40.0*
COc1cccc(C(=O)O/N=C(\N)c2ccc([N+](=O)[O-])cc2)c1OC | 84.4* | 48.9 | -39.0 | 39.0 | nt
CC1(Oc2ccc(-n3ccnc3)cc2)CCN(Cc2cccn2-c2nccs2)C1 (configuration not stated) | nt | nt | nt | nt | -0.7
Cc1cc(NC(=O)C(Cl)Cl)cc2c1OCO2 | -2.8 | nt | 26.8 | -26.8 | -3.0
Cc1ccc2nc(-c3ccc(NC(=O)Cc4cccs4)cc3)[nH]c2c1 | 42.5 | 75.8* | -28.3 | 28.3 | 15.2
COCc1cc(=O)[nH]c(Nc2nc3ccccc3o2)n1 | 5.1 | 83.8* | -7.3 | 12.7 | -6.2
COc1ccc(C2=NN(C(=O)CN3CCCC3)C(c3ccc(OC)cc3)C2)cc1 (configuration not stated) | nt | 54.5* | nt | nt | 2.4
Fc1cccc(-c2ncc(-c3ccccc3)o2)c1 | 48.9 | nt | -3.9 | 3.9 | 41.6*
COc1ccc(/C(C)=N/Nc2nncc3ccccc23)cc1 | 108.8* | 9.9 | -16.0 | 16.0 | 36.9*
COCCNC(=O)c1ccc2c3n(nc2c1)-c1ccc(C)cc1CO3 | ? | 10.2 | -16.4 | 16.4 | 43.1*
SMILES | MITF act | HSF1 activator | SR-BI DiI-HDL act | SR-BI DiI inh | Wnt bcat act
COc1ccc(C(=O)CSc2nnc(-c3cnccn3)n2Cc2ccco2)cc1 | nt | -5.2 | -32.6 | 32.6 | nt
Cc1ccc(C(=O)Nc2ccc3ccccc3n2)cc1 | 41.2 | 58.3* | -34.2 | 34.2 | 35.7*
COc1ccc(F)cc1-c1cc(C(=O)Nc2cccnc2)[nH]n1 | nt | nt | nt | nt | -0.2
CSc1cccc(NC(=O)/C=C/c2ccc(Cl)cc2)c1 | nt | 30.7 | -48.0 | 48.0 | nt
CCN(CC)CCn1c(NC(=O)c2ccc(C)cc2)nc2ccccc21 | 13.4 | 57.0* | -14.2 | 14.2 | 13.4
CS(=O)(=O)c1ncc(Cl)c(C(=O)Nc2ccc(OC(F)F)cc2)n1 | nt | -90.7 | 2.7 | -2.7 | nt
Cc1ccc(C(=O)n2nnc3ccccc32)cc1 | nt | -23.2 | nt | nt | nt
O=C(CSc1nc(C2CCCCC2)nc2ccccc12)NCc1ccco1 | -2.9 | 59.3* | -19.4 | 19.4 | -1.1
O=C(COc1ccccc1)NCCSCc1ccccc1Cl | 18.4 | 69.8* | 6.5 | -6.5 | 7.8
COc1ccc2oc(=O)c(C(=O)N3CCN(C(=O)c4ccccc4)CC3)cc2c1 | 1.1 | 7.1 | nt | nt | -1.3
COc1cccc(-c2nc(N3CCCCC3C)c3ccccc3n2)c1O (configuration not stated) | -13.0 | -0.8 | -27.4 | 27.4 | 1.4
CCOc1ccc(Nc2ccnc3cc(Cl)ccc23)cc1 | 10.0 | -3.6 | -8.8 | 8.8 | 8.2
c1ccc(-c2nc3ccccc3[nH]2)cc1 | 86.1* | -65.8 | -13.5 | 13.5 | 61.3*
COc1cccc(/C=C/C(=O)c2ccc[nH]2)c1 | 41.9 | 86.2* | 8.9 | -8.9 | nt
Cc1ccc(/C=C2\CCC(C3CCCC3)C2=O)cc1 (configuration not stated) | 15.6 | 29.3 | 14.3 | -14.3 | 13.0
Cc1ccccc1-c1nnc(-c2cccc3ccccc23)o1 | 26.8 | nt | -23.3 | 23.3 | 55.2*
COC(=O)c1cc(NC(=S)Nc2cc(Cl)cc(Cl)c2)cc(C(=O)OC)c1 | 8.1 | 8.2 | -85.8 | 85.8* | -2.0
O=C(NOCc1cscn1)Nc1ccccc1 | -2.3 | -14.5 | 17.9 | -17.9 | 0.8
C=CCOC(=O)C(C#N)c1nc2ccccc2nc1N1CCN(Cc2ccccc2)CC1 (configuration not stated) | 11.6 | nt | -84.4 | 84.4* | -0.7
COc1cccc(CNC(=O)[C@H]2CCCN2C(=O)[C@H]2CCCN2S(=O)(=O)c2cccc(C)c2)c1 | nt | nt | nt | nt | -1.9
O=C(c1cc(-c2ccc(F)cc2)on1)N1CCCCCC1 | 138.1* | 6.5 | nt | nt | -4.3
CSc1ccccc1OCc1cc(C(=O)NC(C)Cc2cccc(C)n2)no1 (configuration not stated) | 10.8 | 45.4 | -67.9 | 67.9 | 12.0
CC1(C(=O)NS(=O)(=O)c2ccc(F)cc2F)CCN1C(=O)C1CCCCC1 (configuration not stated) | nt | nt | nt | nt | -7.9
COc1ccc(-c2nc3c(s2)CN(S(C)(=O)=O)CC3)cc1OC | nt | -3.1 | -3.3 | 3.3 | 2.6
O=C(Nc1c(F)cccc1F)c1cnc(N2CCN(c3ccccn3)CC2)c2ccccc12 | -28.2 | -5.5 | -42.3 | 42.3 | -2.9
O=C(Nc1nnc([C@@H]2C[C@H](O)[C@@H](CO)O2)s1)c1cccc(OC(F)(F)F)c1 | nt | nt | nt | nt | -1.3
CCOC(=O)CSc1nc2cc(C)cc(C)c2cc1C#N | 42.8 | -1.9 | -28.2 | 28.2 | nt
CC1CCC(=C(C#N)c2nc(-c3cc4ccccc4oc3=O)cs2)CC1 (configuration not stated) | 87.6* | -28.7 | -76.1 | 76.1* | nt
Cc1ccc(CSc2ccc(-c3ccco3)nn2)cc1 | 49.7 | 34.0 | -8.1 | 8.1 | 21.2
Clc1ccc(-n2c(SC/C=C/c3ccccc3)nnc2-c2cccnc2)cc1 | -8.4 | 69.1* | -17.2 | 17.2 | nt
